Results from different studies.
Compare with care: the assays were run in different laboratories.

CN(c1ncco1)c1ncnc2ccc(-c3cccc(N4CCOCC4)c3)cc12  solubility (aqueous buffer; pH 7.4, 25 °C): 802 µM
CC(C)(C)OC(=O)N1CCC(Oc2ccc3c(=O)c4c(Cl)cc(F)cc4[nH]c3c2)CC1  solubility (absorbance; aqueous buffer; 90 min, pH 7.4): < 3.12 µM
Cc1ccc(N(C)c2ccc(NC(=O)CN(C)c3cc(F)ccc3N3CCCC3=O)cc2)cc1  solubility (PBS; pH 7.4): 6.3 µM
Clc1cccc(Nc2ncnc3ccc(-c4cccc(N5CCOCC5)c4)cc23)c1  solubility (aqueous buffer; pH 7.4, 25 °C): 12 µM
COc1cnccc1Cn1nc(-c2ccc(CO)o2)c2ccccc21  solubility (aqueous buffer; 6 h, pH 7.4): > 33 µg/mL
COc1ccc(Oc2ccc3c(=O)c4c(F)cc(Cl)cc4[nH]c3c2)cc1  solubility (absorbance; aqueous buffer; 90 min, pH 7.4): < 3.12 µM
O=C(O)Cc1ccccc1Nc1c(Cl)cccc1Cl  solubility (FeSSIF): 303 µM
CN1CCC(Nc2ncnc3ccc(-c4cccc(N5CCOCC5)c4)cc23)CC1  solubility (aqueous buffer; pH 7.4, 25 °C): 928 µM
Cc1ccc(Oc2ccc(NC(=O)CNc3ccccc3-n3cncn3)cc2)cc1  solubility (PBS; pH 7.4): 15 µM
Cc1ccc(Nc2cnnc3ccc(-c4ccc(N5CCN(C)CC5)cc4)cc23)cn1  solubility (aqueous buffer; pH 7.4, 25 °C): 60 µM
OCc1ccc(-c2nn(Cc3ccccn3)c3cccnc23)o1  solubility (aqueous buffer; 6 h, pH 7.4): > 30 µg/mL
Cn1cc(-c2ccc3ccn(CC(=O)Nc4ccccc4Cl)c3c2)c(C(F)(F)F)n1  solubility (PBS; pH 7.4): < 2.7 µM
CNS(=O)(=O)c1ccc(Nc2ncc(C(F)(F)F)c(N3CCC[C@](C)(O)C3)n2)c(C)c1  solubility (PBS; 2 h, pH 7.4): 37 µM
Clc1ccc(Nc2ncnc3ccc(-c4cccc(N5CCOCC5)c4)cc23)cc1Cl  solubility (aqueous buffer; pH 7.4, 25 °C): 4 µM
O=C(CCCCCCC(=O)Nc1ccccc1)NO  solubility (water): 720 µg/mL
CCOc1ccc(Nc2c3c(nc4ccccc24)CCC3)cc1  solubility (simulated gastric fluid; 30 min, pH 2, acidic): > 100 µg/mL
CC[C@H]1OC(=O)[C@H](C)[C@@H](O[C@H]2C[C@@](C)(OC)[C@@H](O)[C@H](C)O2)[C@H](C)[C@@H](O[C@@H]2O[C@H](C)C[C@H](N(C)C)[C@H]2O)[C@](C)(O)C[C@@H](C)C(=O)[C@H](C)[C@@H](O)[C@]1(C)O  solubility (aqueous buffer; 18 h, pH 7.4): 664 µM
CN1CCN(c2cccc(-c3ccc4ncnc(Nc5ncco5)c4c3)c2)CC1  solubility (aqueous buffer; pH 7.4, 25 °C): 520 µM
CNS(=O)(=O)c1ccc(Nc2ncc(C(F)(F)F)c([C@H]3CC[C@](C)(O)CC3)n2)c(C)c1  solubility (PBS; 2 h, pH 7.4): 0.4 µM
Cc1ccc(Oc2ccc(NC(=O)CN(C)c3ccccc3N3CCCC3=O)cc2)cc1  solubility (PBS; pH 7.4): 4.8 µM
O=C(O)c1cc(-c2ccc(-n3ccnn3)cc2)c2ccc(-c3ccc(C(F)(F)F)cc3)cc2c1  solubility (aqueous buffer; pH 4): 0.19 µg/mL
C[C@@H]1CN(c2cccc(-c3ccc4ncnc(Nc5ncco5)c4c3)c2)C[C@H](C)O1  solubility (aqueous buffer; pH 7.4, 25 °C): 11 µM
Cc1ccc(Oc2ccc(NC(=O)COc3ccccc3N3CCCC3=O)cc2)cc1  solubility (PBS; pH 7.4): 4.2 µM
COc1ccccc1Cn1nc(-c2ccc(CO)o2)c2ccccc21  solubility (aqueous buffer; 6 h, pH 7.4): 1 µg/mL
CC1(CNc2nc(-c3cccs3)nc(Cl)c2-c2c(F)cc(N)cc2F)COC1  solubility (mass spectrometry; PBS; pH 7.4): 46 µM
CCOC(=O)C1=C(CN2CCC[C@@H]2C(=O)Nc2ccc(B(O)O)cc2)NC(c2nccs2)=N[C@H]1c1ccc(F)cc1Br  solubility (HPLC; aqueous buffer; pH 7.4): 4.14 µg/mL
Cc1ccccc1CN1C(=O)C2=C(CCN(Cc3ccccc3)C2)N2CCN=C12  solubility (shake flask; aqueous buffer; pH 5): 6020 µg/mL
Cc1ccc(N(c2ccc(NC(=O)CN(C)c3ccccc3N3CCCC3=O)cn2)C(C)C)cc1  solubility (PBS; pH 7.4): 24 µM
O=C1COc2ccc(-c3cccc(Cl)c3)cc2N1Cc1noc(C2CCC2)n1  solubility (PBS; 8 h, pH 7.4): 100 µM
CC(C)(C(=O)O)[C@@H](NC(=O)Cc1cccc(I)c1)c1ccc2oc(=O)[nH]c2c1  solubility (aqueous buffer; pH 6.8): > 700 µM
OCc1ccc(-c2nn(Cc3ccccc3)c3ncccc23)o1  solubility (aqueous buffer; 6 h, pH 7.4): > 45 µg/mL
CC(=O)N[C@@H](CS)C(=O)O  solubility (aqueous buffer; pH 7.5): 164000 µg/mL
CCCN(CCC)CCNc1ccc2c(=O)c3c([nH]c2c1)CCCC3  solubility (absorbance; aqueous buffer; 90 min, pH 7.4): > 500 µM
OCc1ccc(-c2nn(Cc3ccncc3)c3ccccc23)o1  solubility (aqueous buffer; 6 h, pH 7.4): > 45 µg/mL
Nc1nc2c(ncn2COCCO)c(=O)[nH]1  solubility (shake flask; water; 24 h): 1770 µg/mL
OCc1ccc(-c2nn(Cc3ccccc3)c3ccncc23)o1  solubility (aqueous buffer; 6 h, pH 7.4): > 45 µg/mL
CN1CCN(c2ccc(-c3ccc4nncc(Nc5ccc(OC(F)(F)F)cc5)c4c3)cc2)CC1  solubility (aqueous buffer; pH 7.4, 25 °C): 2.5 µM
OCc1ccc(-c2nn(Cc3ccncc3)c3cccnc23)o1  solubility (aqueous buffer; 6 h, pH 7.4): > 30 µg/mL
c1cc(-c2ccc3ncnc(Nc4ncco4)c3c2)cc(N2CC3(COC3)C2)c1  solubility (aqueous buffer; pH 7.4, 25 °C): 3 µM
Oc1ccc(/C=C/c2cc(O)cc(O)c2)cc1  solubility (HPLC; aqueous buffer; 24 h, pH 6.8): 79.5 µg/mL
CNS(=O)(=O)c1ccc(Nc2ncc(C(F)(F)F)c(N3CCC(C)(O)CC3)n2)c(C)c1  solubility (FaSSIF; 2 h): 26 µM
CCN(CC)CCCOc1ccc2c(=O)c3c([nH]c2c1)CCCC3  solubility (absorbance; aqueous buffer; 90 min, pH 7.4): > 500 µM
O=C(Nc1ccc(OC(F)(F)F)cc1)N[C@H]1CC[C@H](Oc2ccc(C(=O)O)cc2)CC1  solubility (simulated gastric fluid; 10 min, pH 1, 37 °C, acidic): 0.0002 µg/mL
O=c1c2ccc(OCc3ccc(OC(F)(F)F)cc3)cc2[nH]c2cc(Cl)cc(F)c12  solubility (absorbance; aqueous buffer; 90 min, pH 7.4): < 3.12 µM
CCOC(=O)C1=C(CN2CCOCC2)NC(c2nccs2)=NC1c1ccc(F)cc1Br (stereo not drawn)  solubility (HPLC; aqueous buffer; pH 2): 183 µg/mL
